# Data reported in PMC3529830 (Chemistry & biology, 2012).
# Legend:
# P. berghei = P. berghei mouse model of malaria, parasitemia; assay type: in vivo, Plasmodium berghei in Balb/c mice; details: tolerated dose, I.V. daily for 3 consecutive days
# [1] = Host toxicity in P. berghei infected mice during treatment; details: daily I.V. doses, scruffy coat, significant weight loss
# P. falciparum [2] = test: P. falciparum replication assay; assay type: cell-based; details: Plasmodium falciparum, read-out: EC50, parasite replication
# [3] = tested on: non-confluent human foreskin fibroblast (HFF) cells; test: HFF cell toxicity assay; assay type: cell-based; details: read-out: EC50, host cell killing
# [4] = biological target: putative β5 subunit of P. falciparum proteasome (Plasmodium falciparum, UniProt Q8IJT1); test: Proteasome activity in intact inhibitor-treated trophozoites by MV151 labeling; assay type: cell-based
# How it was run: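 P. falciparum culture at ~15% parasitemia; intact trophozoites exposed 1 hr to a range of inhibitor concentrations, then pelleted and washed 3× in fresh medium. Hypotonic lysis (50 mM Tris pH 7.4, 5 mM MgCl2, 1 mM DTT) on ice 1 hr. ≥2 μg lysate labeled with 2 μM MV151, 37°C 1 hr. Run on 12% SDS-PAGE, TAMRA fluorescence scan. Band intensity expressed as % of DMSO; curve fit to IC50; 3 independent experiments.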
# [5] = 5 consecutive days of treatment; ref Demo et al., 2007; cited from earlier work
# P. falciparum proteasome = test: Recovery of P. falciparum proteasome activity after inhibitor washout; assay type: cell-based, Plasmodium falciparum
# [6] = tested on: P. falciparum gametocytes; test: P. falciparum gametocyte viability assay; assay type: cell-based, Plasmodium falciparum; details: 24 hr treatment
# P. falciparum [7] = details: 1 μM; ref Czesny et al., 2009; cited from earlier work
# NIH3T3 cells = details: 1 μM; ref Czesny et al., 2009; cited from earlier work
# A549 cells = details: 1 μM; ref Czesny et al., 2009; cited from earlier work
# [8] = rat P. berghei model; ref Gantt et al., 1998; cited from earlier work
compound,measurement,setting,value
"CC(C)C[C@H](NC(=O)[C@H](CCc1ccccc1)NC(=O)CN1CCOCC1)C(=O)N[C@@H](Cc1ccccc1)C(=O)N[C@@H](CC(C)C)C(=O)[C@@]1(C)CO1 [carfilzomib, Carfilzomib]",effect on parasite burden,P. berghei,only a very minor effect on parasite burden at day 3
same,dose at which mice started to develop signs of compound toxicity,[1],1 mg/kg
same,EC50,P. falciparum [2],28.8 nM
same,EC50,[3],492 nM
same,IC50,[4],25 nM
same,maximum tolerable dose,[5],2 mg/kg
same,inhibitor exposure necessary to prevent recovery of proteasome activity,"P. falciparum proteasome; 100 nM dose, activity determined 10 hr after washout",at least 6 hr
same,recovery of proteasome activity after washout,"P. falciparum proteasome; 1 μM, 1 hr treatment, 47 hrs after compound washout",substantial recovery of proteasome activity
same,time to recovery of proteasome activity after inhibitor removal,"P. falciparum proteasome; 1 hr treatment of trophozoites, washout, depending on the dose",≤ 24 h
same,activity against gametocytes,[6],effective towards gametocytes
CC[C@H](C)[C@H](NC(=O)[C@H]([C@@H](C)CC)N(C)C(C)=O)C(=O)N[C@H](C(=O)N[C@@H](CC(C)C)C(=O)[C@@]1(C)CO1)[C@@H](C)O [epoxomicin],effect on P. falciparum replication,P. falciparum [7],completely blocking
same,decrease in viability,NIH3T3 cells,20%
same,decrease in viability,A549 cells,20%
"CC(=O)N[C@@H](CSC(=O)[C@]1([C@@H](O)C(C)C)NC(=O)[C@H](C)[C@@H]1O)C(=O)O [lactacystin, Lactacystin]",host toxicity,[8],significant host toxicity
